Test results reported in PubChem BioAssay.
Active and inactive are the calls of the source.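 Rule for the calls, unless noted: active = viability at or below 30% in both replicate assays; inconclusive = viability at or below 30% in just one of the two assays; inactive = the rest.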

Key:
[1] = reduced viability of SK-BR-3 breast cancer cells – cell-based, 24 h, human, pilot screen (AID 572;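 active = viability at or below 10% of carrier control in both of two separate runs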;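 note: compound exposure lasted between 18 and 24 h rather than exactly 24 h; 100% = carrier-treated control wells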); details: SK-BR-3 viability, CellTiter-Glo luminescence, at 10 µM, stronger effect = lower value
[2] = HUVEC growth inhibition – cell-based, human, primary screen (AID 575); details: HUVEC proliferation, CellTiter-Glo luminescence, 72 h; at 10 µM; stronger effect = lower value;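 note: 100% = median of untreated cell wells with 0.1% DMSO on each plate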
Outline: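 material = primary HUVEC, no more than 12 passages | input = 1250 cells per well | controls = vehicle and MePR control wells | measured by = CTG luminescence | times = 72 h compound incubation | format = collagen-coated 384-well format | read-out = % viability vs DMSO wells | doses = single 10 µM dose, 0.1% DMSO, from 5x medium stock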

[3] = H69AR cell proliferation blockers – human, duplicate replicates, primary screen (AID 580;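 active = viability at or under a set limit in both replicates, limit being median viability minus 3 SD, cut at about 48% in these data, passing the limit was not always enough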;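 note: 100% = mean luminescence of untreated wells and 0% = no signal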); details: H69AR lung tumor cells viability, ATP luminescence, 72 h; at 10 µM; stronger effect = lower value
[4] = MRP1 drug-resistance reversers in H69AR cells – cell-based, doxorubicin co-treatment, pilot screen (AID 601;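 active = viability loss from added drug above about 55%, and viability with drug at most 40%, in both replicates, limit read from the data, passing the limit was not always enough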); details: CellTiter-Glo, 72 h, at 10 µM; for differential viability (reversal): stronger effect = higher value
[5] = yeast transport mutant growth inhibition pilot in 384-well plates, post-Golgi transport modulator project (AID 636; in the data active = inhibition above about 31%); details: absorbance 615 nm, about 18 h, stronger effect = higher value
[6] = growth suppression of yeast trafficking mutant, preliminary HTS, modulators of trafficking downstream of Golgi apparatus project, 1536-format plate, OD 615 nm (AID 637; in the data active = inhibition above about 30%); details: yeast transport mutant growth, absorbance 615 nm, 18 h; stronger effect = higher value
[7] = H69AR cells + 2 uM doxorubicin, measured here: viability with 2 uM doxorubicin, stronger effect = lower value
[8] = H69AR cells, compound alone cytotoxicity

| Compound | viability [1] | viability [2] | viability [3] | differential viability (reversal) ([4]; H69AR cells + 2 uM doxorubicin) | viability [4, 7] [%] | viability [4, 8] [%] | inhibition [5] | inhibition [6] |
| --- | --- | --- | --- | --- | --- | --- | --- | --- |
| COc1ccc(C(=O)Nc2ccc(S(=O)(=O)Nc3onc(C)c3C)cc2)cc1 | 91% (inactive) | 108% (inactive) | 117% (inactive) | 23.6% (inactive) | 93.4 | 117 | -2.03% (inactive) | -0.91% (inactive) |
| CCc1nn(CC(=O)N2CCN(Cc3ccc4c(c3)OCO4)CC2)c(=O)c2cc3occc3n12 | 87% (inactive) | 100% (inactive) | 91.8% (inactive) | -2.36% (inactive) | 94.2 | 91.8 | 0.14% (inactive) | -4.55% (inactive) |
| Cc1cc2ccccc2c(=O)n1CC(=O)Nc1ccc2c(c1)OCO2 | 136% (inactive) | 86.6% (inactive) | 98.9% (inactive) | 5.25% (inactive) | 93.7 | 98.9 | -2.34% (inactive) | -7.05% (inactive) |
| Cc1ccc(S(=O)(=O)N2CCN(C(=O)N3CCOCC3)C2C)cc1 (stereo unspecified) | 76% (inactive) | 103% (inactive) | 99% (inactive) | -4.24% (inactive) | 103 | 99 | -8.08% (inactive) | -2.18% (inactive) |
| CCCn1c(SCC(=O)NC(=O)NCc2ccco2)n[nH]c1=O | 101% (inactive) | 90.4% (inactive) | 96.6% (inactive) | 1.45% (inactive) | 95.1 | 96.6 | -2.8% (inactive) | -3.64% (inactive) |
| COC(=O)c1[nH]c2ccc(C)cc2c1NC(=O)CN1CCC(C)CC1 | 101% (inactive) | 94.5% (inactive) | 92.5% (inactive) | -6.15% (inactive) | 98.6 | 92.5 | -4.27% (inactive) | -2.73% (inactive) |
| CCn1c(SCC(N)=O)nnc1-c1ccc(S(=O)(=O)N2CCN(C)CC2)cc1 | 97% (inactive) | 105% (inactive) | 95.8% (inactive) | 9.21% (inactive) | 86.6 | 95.8 | 2.93% (inactive) | 6.73% (inactive) |
| CN(C)c1ccc(C2C3=C(CCCC3=O)OC3=C2C(=O)CCC3)cc1 | 90% (inactive) | 97% (inactive) | 92.5% (inactive) | 2.78% (inactive) | 89.7 | 92.5 | -5.73% (inactive) | -2.18% (inactive) |
| CCc1ccc2[nH]c(=O)c(C(c3nnnn3CC3CCCO3)N3CCN4CCCC4C3)cc2c1 (stereo unspecified) | 100% (inactive) | 109% (inactive) | 105% (inactive) | 14.1% (inactive) | 91.1 | 105 | -3.2% (inactive) | -2.55% (inactive) |
| Nc1ccc(S(=O)(=O)c2cccc(N)c2)cc1 | 62% (inactive) | 100% (inactive) | 96.2% (inactive) | 11.8% (inactive) | 84.4 | 96.2 | -9.18% (inactive) | 1.64% (inactive) |
| O=C(NC1CCCC1)C(c1cccs1)N(Cc1ccco1)C(=O)Cn1nnc(-c2cccs2)n1 (stereo unspecified) | 71% (inactive) | 87.3% (inactive) | 92.8% (inactive) | -1.47% (inactive) | 94.3 | 92.8 | -8.22% (inactive) | -0.48% (inactive) |
| CC(C)OC(=O)c1ccc(NC(=O)C2C3CC4OC(=O)C2C4C3)cc1 (stereo unspecified) | 104% (inactive) | 91.8% (inactive) | 95.6% (inactive) | 7.04% (inactive) | 88.5 | 95.6 | -1.49% (inactive) | -4.91% (inactive) |
| Cc1ccc(S(=O)(=O)NCC(=O)OCN2C(=O)c3ccccc3C2=O)cc1 | 94% (inactive) | 99.6% (inactive) | 105% (inactive) | -10.3% (inactive) | 115 | 105 | -2.73% (inactive) | 0.16% (inactive) |
| Cc1ccc(C)c(-n2nnnc2SCC(=O)NCCC2=CCCCC2)c1 | 91% (inactive) | 73.5% (inactive) | 93.2% (inactive) | -11.3% (inactive) | 105 | 93.2 | -4.66% (inactive) | 2.36% (inactive) |
| CC(OC(=O)CNC(=O)C12CC3CC(CC(C3)C1)C2)C(=O)Nc1ccc(N2CCOCC2)cc1 (stereo unspecified) | 121% (inactive) | 101% (inactive) | 97.2% (inactive) | 2.31% (inactive) | 94.8 | 97.2 | -0.68% (inactive) | -2.55% (inactive) |
| O=C(CSc1nc(-c2ccco2)cc(C(F)(F)F)n1)N1CCCc2ccccc21 | 109% (inactive) | 72.5% (inactive) | 84% (inactive) | 2.16% (inactive) | 81.9 | 84 | -1.05% (inactive) | -0.16% (inactive) |

| Compound | viability [1] | viability [2] | viability [3] | differential viability (reversal) ([4]; H69AR cells + 2 uM doxorubicin) | viability [4, 7] [%] | viability [4, 8] [%] | inhibition [5] | inhibition [6] |
| --- | --- | --- | --- | --- | --- | --- | --- | --- |
| COP(C)(=O)c1c(C)nn(-c2ccccc2)c1C (stereo unspecified) | 122% (inactive) | 104% (inactive) | 96.3% (inactive) | 1.8% (inactive) | 94.5 | 96.3 | 0.39% (inactive) | 1.15% (inactive) |
| CCc1ccccc1NC(=O)CSC1=C(C#N)C(c2ccc(O)c(OC)c2)C2=C(CCCC2=O)N1 (stereo unspecified) | 112% (inactive) | 105% (inactive) | 47.9% (active) | -30.2% (inactive) | 78.1 | 47.9 | -8.08% (inactive) | 5.65% (inactive) |
| CC1CC(C)CN(c2nc3c(c(=O)[nH]c(=O)n3C)n2CCCSc2nc3ccccc3s2)C1 (stereo unspecified) | 59% (inactive) | 115% (inactive) | 100% (inactive) | -5.73% (inactive) | 106 | 100 | -0.14% (inactive) | 4.36% (inactive) |
| CCNC(=O)CC1C(=O)N(c2ccccc2)C(=O)N1CCC(C)C (stereo unspecified) | 117% (inactive) | 95.9% (inactive) | 93.5% (inactive) | 13.9% (inactive) | 79.6 | 93.5 | -0.78% (inactive) | -0.82% (inactive) |
| Cc1c(C(=O)N2CCN(c3ccccc3)CC2)sc2ncnc(N3CCN(c4ccccc4)CC3)c12 | 88% (inactive) | 82.5% (inactive) | 93% (inactive) | -4.17% (inactive) | 97.2 | 93 | 0.13% (inactive) | -4.59% (inactive) |
| Cc1c(N=C2SCC(=O)N2c2c(C)n(C)n(-c3ccccc3)c2=O)c(=O)n(-c2ccccc2)n1C | 120% (inactive) | 113% (inactive) | 94.2% (inactive) | 3.54% (inactive) | 90.6 | 94.2 | -1.43% (inactive) | -1.31% (inactive) |
| CCCCNC(=O)CSc1nc2ccc(N3CCOCC3)cc2c(=O)n1CCc1ccccc1 | 95.5% (inactive) | 70.1% (inactive) | 69.3% (inactive) | 18.1% (inactive) | 51.3 | 69.3 | -7.16% (inactive) | 4.13% (inactive) |
| O=C(CN(CC1CCCO1)S(=O)(=O)c1ccc(S(=O)(=O)NC2CC2)cc1)Nc1ccccc1 (stereo unspecified) | 109% (inactive) | 96.9% (inactive) | 95.3% (inactive) | -1.47% (inactive) | 96.8 | 95.3 | -2% (inactive) | -9.27% (inactive) |
| C[C@H](CS)C(=O)N1CCC[C@H]1C(=O)O | 93% (inactive) | 92.7% (inactive) | 99.8% (inactive) | 8.21% (inactive) | 91.6 | 99.8 | -2.47% (inactive) | 2.83% (inactive) |
| C#CCN(C)Cc1ccccc1 | 96% (inactive) | 94.3% (inactive) | 93.8% (inactive) | -6.42% (inactive) | 100 | 93.8 | 0.26% (inactive) | -1.17% (inactive) |
| N#CC1=C(N)N(c2ccccc2)C(c2ccccc2)C1(C#N)C#N (stereo unspecified) | 84.5% (inactive) | 81.6% (inactive) | 80.1% (inactive) | 1.28% (inactive) | 78.8 | 80.1 | -6.27% (inactive) | -0.97% (inactive) |
| CCN(CC)CCCNc1oc(-c2cccc(Cl)c2)nc1C#N | 113% (inactive) | 74.7% (inactive) | 76.6% (inactive) | -0.39% (inactive) | 77 | 76.6 | -4.55% (inactive) | -0.67% (inactive) |
| CC1(C)SC2[C@H](NC(=O)C(NC(=O)N3CCNC3=O)c3ccccc3)C(=O)N2C1C(=O)O (stereo partly specified) | 107% (inactive) | 80.2% (inactive) | 95.3% (inactive) | 1.74% (inactive) | 93.6 | 95.3 | 0.26% (inactive) | 2.67% (inactive) |
| Cc1cc(=O)[nH]c(SCc2nc3ncccn3c2Br)n1 | 108% (inactive) | 78.4% (inactive) | 88.9% (inactive) | -2.9% (inactive) | 91.8 | 88.9 | -4.81% (inactive) | -3.44% (inactive) |
| CCCCc1c(O)nc(N2CCN(Cc3ccccc3)CC2)[nH]c1=O | 93% (inactive) | 98.8% (inactive) | 96.1% (inactive) | -1.67% (inactive) | 97.8 | 96.1 | -7.16% (inactive) | -1.82% (inactive) |
| NC(N)=Nc1nc(CSCC/C(N)=N/S(N)(=O)=O)cs1 | 89% (inactive) | 98.5% (inactive) | 95.8% (inactive) | -8.47% (inactive) | 104 | 95.8 | 3.9% (inactive) | 5.33% (inactive) |
